Data reported in ChEMBL document CHEMBL4334441, “Exploitation of Antibiotic Resistance as a Novel Drug Target: Development of a β-Lactamase-Activated Antibacterial Prodrug” (J Med Chem, 2019).
In brackets after ≈: the same amount, converted by molar mass. Activity calls are given as the source filed them. The calls are words filed in the database; no cut-off is given here.

What was measured:
[1] = Selectivity ratio of MIC for ciprofloxacin-susceptible Escherichia coli CFT073 harboring pSU18 to MIC for ciprofloxacin-susceptible Escherichia coli DH5[alpha]; assay type: ADME
Escherichia coli [2] = experiment: Growth inhibition of Escherichia coli DH5[alpha] expressing ESBL TEM-116 incubated for 18 hrs by broth microdilution method; assay type: functional
Escherichia coli [3] = experiment: Growth inhibition of ciprofloxacin-susceptible Escherichia coli DH5[alpha] incubated for 18 hrs by broth microdilution method; assay type: organism-based; conditions: in vivo
Procedure, shortened: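 MIC determination against E. coli DH5α, either lacking β-lactamase or expressing the ESBL TEM-116. The MIC is the minimal concentration that inhibits bacterial growth.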

Escherichia coli [4] = experiment: Growth inhibition of Escherichia coli CFT073 harboring pSU18 and CTX-M-1 incubated for 18 hrs by broth microdilution method; conditions: CFT073, 18 h
Escherichia coli [5] = experiment: Growth inhibition of ciprofloxacin-susceptible Escherichia coli CFT073 harboring pSU18 incubated for 18 hrs by broth microdilution method; assay type: organism-based; conditions: in vivo
Procedure, shortened: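 MIC determination in E. coli CFT073, either wild type or carrying pSU18 (empty pEMP, or encoding CTX-M, NDM-1 or KPC). Dose–response growth curves were run, and each point is the mean ± SEM of n = 3. The MIC is the minimal concentration that inhibits bacterial growth.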

[6] = Prodrug activation in Escherichia coli CFT073 harboring CTX-M-1 assessed as bacterial CTX-M-1-mediated compound hydrolysis incubated for 1 hr by 1H-NMR analysis; conditions: bacteria
Procedure, shortened: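 Whole-cell hydrolysis used E. coli CFT073 carrying pSU18 encoding CTX-M-1. The read-out was percentage of compound hydrolysed after 60 min.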

[7] = Prodrug activation in Escherichia coli DH5[alpha] expressing TEM-116 assessed as bacterial TEM-116 mediated compound hydrolysis at 50 uM incubated for 60 mins by 1H-NMR spectra analysis; conditions: bacteria
[8] = Prodrug activation in Escherichia coli DH5[alpha] expressing beta-lactamase CTX-M-1 assessed as bacterial CTX-M-1-mediated compound hydrolysis at 100 uM incubated for 60 mins by 1H-NMR spectra analysis; conditions: bacteria
[9] = Drug metabolism in CTX-M-1-deficient Escherichia coli DH5[alpha] assessed as compound hydrolysis at 100 uM incubated for 60 mins by 1H-NMR spectra analysis; assay type: ADME; conditions: CTX-M-1-deficient Escherichia coli DH5alpha cells, read-out: Drug metabolism
[10] = target: DNA gyrase (Escherichia coli) (UniProt P0AES6+P0AES4); conditions: 1 uM
Enterococcus faecalis [11] = experiment: Effect on growth of Enterococcus faecalis GW01 incubated for 18 hrs by broth microdilution method; assay type: organism-based; conditions: in vivo
Enterococcus faecalis [12] = experiment: Effect on growth of Enterococcus faecalis ATCC 29212 incubated for 18 hrs by broth microdilution method; assay type: organism-based; conditions: in vivo
[13] = Drug metabolism in TEM-116-deficient Escherichia coli DH5[alpha] assessed as compound hydrolysis at 100 uM incubated for 90 mins by 1H-NMR spectra analysis; assay type: ADME; conditions: TEM-116-deficient Escherichia coli DH5alpha cells, read-out: Drug degradation
[14] = Prodrug activation in Escherichia coli DH5[alpha] expressing TEM-116 assessed as bacterial TEM-116 mediated compound hydrolysis at 100 uM incubated for 90 mins by 1H-NMR spectra analysis; conditions: bacteria, 1.5 h

Row | inhibition [10] | Compound | Selectivity ratio [1] | MIC (Escherichia coli [2]) [µM] | MIC (Escherichia coli [3]) [µM] | MIC (Escherichia coli [4]) [µM] | MIC (Escherichia coli [5]) | Drug metabolism [6] [%] | Drug metabolism [7] [%] | Drug metabolism [8] [%] | metabolised at 1 h, 100 µM [9] [%] | Activity (Enterococcus faecalis [11]) | Activity (Enterococcus faecalis [12]) | metabolised at 1.5 h, 100 µM [13] [%] | Drug metabolism [14] [%]
1 | – | CC(=O)OCC1=C(C(=O)O)N2C(=O)[C@@H](NC(=O)Cc3ccc(F)cc3)[C@H]2SC1 | <= 2 | 200 (≈ 81.7 µg/mL) | 100 (≈ 40.8 µg/mL) | > 400 | 100 µM (≈ 40.8 µg/mL) | 18 | – | – | – | – | – | – | –
2 | – | CCCCCC(=O)N[C@@H]1C(=O)N2C(C(=O)O)=C(COC(C)=O)CS[C@H]12 | <= 2 | > 800 | 200 (≈ 74.1 µg/mL) | > 400 | 100 µM (≈ 37 µg/mL) | 7 | – | – | – | – | – | – | –
3 | – | CC(=O)OCC1=C(C(=O)O)N2C(=O)[C@@H](NC(=O)Cc3ccc(C)cc3)[C@H]2SC1 | <= 2 | 400 (≈ 162 µg/mL) | 100 (≈ 40.4 µg/mL) | > 400 | 100 µM (≈ 40.4 µg/mL) | 7 | – | – | – | – | – | – | –
4 | – | CC(=O)OCC1=C(C(=O)O)N2C(=O)[C@@H](NC(=O)c3ccc(C)cc3)[C@H]2SC1 | <= 2 | > 400 | > 400 | > 400 | > 400 µM | 3 | – | – | – | – | – | – | –
5 | – | CC(=O)OCC1=C(C(=O)O)N2C(=O)[C@@H](NC(=O)c3ccccc3)[C@H]2SC1 | <= 2 | > 400 | > 400 | > 400 | > 400 µM | 26 | – | – | – | – | – | – | –
6 | – | CC(=O)OCC1=C(C(=O)O)N2C(=O)[C@@H](NC(=O)[C@H](C)c3ccccc3)[C@H]2SC1 | <= 2 | > 800 | 400 (≈ 162 µg/mL) | > 400 | > 400 µM | – | – | – | – | – | – | – | –
7 | – | CC(=O)OCC1=C(C(=O)O)N2C(=O)[C@@H](NC(=O)Cc3ccccc3)[C@H]2SC1 [CEFALORAM] | <= 2 | 100 (≈ 39 µg/mL) | 50 (≈ 19.5 µg/mL) | > 400 | 50 µM (≈ 19.5 µg/mL) | 17 | – | – | – | – | – | – | –
8 | – | CCCC(=O)N[C@@H]1C(=O)N2C(C(=O)O)=C(COC(C)=O)CS[C@H]12 | <= 2 | 400 (≈ 137 µg/mL) | 100 (≈ 34.2 µg/mL) | > 400 | 200 µM (≈ 68.5 µg/mL) | 25 | – | – | – | – | – | – | –
9 | – | CC(=O)OCC1=C(C(=O)O)N2C(=O)[C@@H](NC(=O)Cc3cccc(Oc4ccccc4)c3)[C@H]2SC1 | <= 2 | > 800 | > 800 | > 400 | >= 400 uM | – | – | – | – | – | – | – | –
10 | – | CC(=O)OCC1=C(C(=O)O)N2C(=O)[C@@H](NC(=O)Cc3cc(Br)cs3)[C@H]2SC1 | <= 2 | 200 (≈ 95.1 µg/mL) | 50 (≈ 23.8 µg/mL) | > 400 | 50 µM (≈ 23.8 µg/mL) | – | – | – | – | – | – | – | –
11 | – | CC(=O)OCC1=C(C(=O)O)N2C(=O)[C@@H](NC(=O)C3CCCCC3)[C@H]2SC1 | – | > 400 | > 400 | – | – | – | – | – | – | – | – | – | –
12 | – | CC(=O)OCC1=C(C(=O)O)N2C(=O)[C@@H](NC(=O)Cc3cccs3)[C@H]2SC1 [CEPHALOTHIN] | <= 2 | 100 (≈ 39.6 µg/mL) | 12.5 (≈ 4.96 µg/mL) | > 400 | 25 µM (≈ 9.91 µg/mL) | 68 | 61 | 100 | 0 | – | – | – | –
13 | Active | O=C(O)c1cn(C2CC2)c2cc(N3CCNCC3)c(F)cc2c1=O [CIPROFLOXACIN] | – | – | – | – | – | – | – | – | – | Toxic | Toxic | – | –
14 | – | CC(=O)OCC1=C(C(=O)O)N2C(=O)[C@@H](NC(=O)Cc3ccsc3)[C@H]2SC1 | <= 2 | 200 (≈ 79.3 µg/mL) | 50 (≈ 19.8 µg/mL) | > 400 | 50 µM (≈ 19.8 µg/mL) | 32 | – | – | – | – | – | – | –
15 | – | CC(=O)OCC1=C(C(=O)O)N2C(=O)[C@@H](NC(=O)Cc3ccc(Oc4ccccc4)cc3)[C@H]2SC1 | <= 2 | > 800 | > 800 | > 400 | > 400 µM | 4 | – | 94 | 0 | – | – | 13 | 54
16 | – | CC(=O)OCC1=C(C(=O)O)N2C(=O)[C@@H](NC(=O)Cc3ccc(-c4ccccc4)cc3)[C@H]2SC1 | <= 2 | > 800 | > 800 | > 400 | > 400 µM | 4 | – | 100 | 0 | – | – | 14 | 69
17 | – | CC(=O)N[C@@H]1C(=O)N2C(C(=O)O)=C(COC(C)=O)CS[C@H]12 | <= 2 | – | 200 (≈ 62.9 µg/mL) | > 400 | 400 µM (≈ 126 µg/mL) | 67 | – | – | – | – | – | – | –
18 | – | CC(=O)OCC1=C(C(=O)O)N2C(=O)[C@@H](NC(=O)Cc3ccc(Cl)cc3)[C@H]2SC1 | <= 2 | 400 (≈ 170 µg/mL) | 100 (≈ 42.5 µg/mL) | > 400 | 100 µM (≈ 42.5 µg/mL) | 14 | – | – | – | – | – | – | –
19 | – | CC(=O)OCC1=C(C(=O)O)N2C(=O)[C@@H](NC(=O)c3ccco3)[C@H]2SC1 | <= 2 | > 400 | > 400 | > 400 | > 400 µM | 64 | – | – | – | – | – | – | –
20 | – | CC(=O)OCC1=C(C(=O)O)N2C(=O)[C@@H](NC(=O)Cc3ccc(Br)cc3)[C@H]2SC1 | <= 2 | 800 (≈ 375 µg/mL) | 200 (≈ 93.9 µg/mL) | > 400 | 100 µM (≈ 46.9 µg/mL) | 9 | – | – | – | – | – | – | –
21 | – | CC(=O)OCC1=C(C(=O)O)N2C(=O)[C@@H](NC(=O)c3ccc([N+](=O)[O-])cc3)[C@H]2SC1 | – | > 400 | > 400 | – | – | – | – | – | – | – | – | – | –
22 | – | CC(=O)OCC1=C(C(=O)O)N2C(=O)[C@@H](NC(=O)Cc3cccc(C)c3)[C@H]2SC1 | <= 2 | 400 (≈ 162 µg/mL) | 200 (≈ 80.9 µg/mL) | > 400 | 200 µM (≈ 80.9 µg/mL) | 16 | – | – | – | – | – | – | –
23 | – | COc1ccc(C(=O)N[C@@H]2C(=O)N3C(C(=O)O)=C(COC(C)=O)CS[C@H]23)cc1 | <= 2 | > 800 | > 800 | > 400 | > 400 µM | 3 | – | – | – | – | – | – | –
